Assay results reported in ChEMBL document CHEMBL2385062, “Metabolism of a potent neuroprotective hydrazide” (Bioorg Med Chem, 2013).

Columns and labels:
[1] = Neuroprotective activity in human MC65 cells expressing C-terminal 99 amino acids from […] assessed as reduction in intracellular amyloid beta toxicity after 4 days by MTT assay; format: functional, cell-based; conditions: MC65, 96 h
How it was run: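 MC65 cells from confluent cultures were plated at 4 × 10⁵ per 35 mm dish with compounds. Tetracycline was kept present (no induction) or omitted (APP-C99 induced). After 4 days, viability was read by MTT and expressed relative to plus-tetracycline controls. EC50 was calculated from concentration–response curves.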

[2] = Neuroprotective activity in rat primary cortical neurons assessed as reduction in trophic factor withdrawal after 2 days by fluorescent live-dead assay; format: functional, cell-based; conditions: cerebral cortex neuron
How it was run: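 Cortical neurons from E18 rat embryos were plated at low density (1 × 10⁶ per 35 mm dish) in serum-free DMEM/F12 with N2 supplement plus compounds. After 2 days, viability was scored with a fluorescent live-dead assay as the percentage of input cells surviving. EC50 was derived from the concentration–response curves.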

HT-22 = test: Neuroprotective activity in mouse HT22 cells assessed as reduction in glutamate-induced oxidative stress incubated for 30 mins prior to glutamate-challenge measured after 20 hrs by MTT assay
Blood [3] = test: Drug metabolism in BALB/c mouse blood assessed as (E)-N-(2,4-dimethylphenyl)-2,2,2-trifluoro-N'-(3-hydroxybenzyli-dene)acetohydrazide retention time at 20 mg/kg, iv administered in corn oil by LC/MS/MS analysis; format: ADME, organism-based; set-up: dose 20 mg/kg, route intravenous; conditions: in vivo
How it was run: (§1)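 Mice received parent at 20 mg/kg iv, and blood was sampled 20 min later. Metabolites were identified by the same ethyl acetate extraction and LC/MS/MS workflow as for microsomes, using a polar reverse-phase column. Mass shifts were assigned to biotransformations.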

Blood [4] = test: Drug metabolism in BALB/c mouse blood assessed as metabolite BM2 retention time at 20 mg/kg, iv administered in corn oil by LC/MS/MS analysis; format: ADME, organism-based; set-up: dose 20 mg/kg, route intravenous; conditions: in vivo; how it was run: as §1
Blood [5] = test: Drug metabolism in BALB/c mouse blood assessed as metabolite BM1 retention time at 20 mg/kg, iv administered in corn oil by LC/MS/MS analysis; format: ADME, organism-based; set-up: dose 20 mg/kg, route intravenous; conditions: in vivo; how it was run: as §1
Blood [6] = test: Drug metabolism in BALB/c mouse blood assessed as retention time at 20 mg/kg, iv administered in corn oil by LC/MS/MS analysis; format: ADME, organism-based; set-up: dose 20 mg/kg, route intravenous; conditions: in vivo; how it was run: as §1
Liver microsomes [7] = test: Drug metabolism in human liver microsomes assessed as formation of (E)-2,2,2-trifluoro-N-(4-(hydroxymethyl)-2-methylphenyl)-N'-(3-methoxybenzylidene)acetohydrazide at 5 uM by LC/MS/MS analysis; format: ADME, Microsome
How it was run: (§2)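 Parent at 5 µM was incubated with human or mouse liver microsomes, then extracted with ethyl acetate at zero time or after 5 min. Extracts were separated on a C18 reverse-phase HPLC column and analysed by LC/MS/MS in positive mode over m/z 50–1000. Metabolites were characterised from EPI-scan product ion spectra and CID pathways.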

Liver microsomes [8] = test: Drug metabolism in human liver microsomes assessed as formation of (E)-N-(2,4-dimethylphenyl)-2,2,2-trifluoro-N'-(3-hydroxybenzyli-dene)acetohydrazide at 5 uM by LC/MS/MS analysis; format: ADME, Microsome; how it was run: as §2
Plasma [9] = test: Drug metabolism in mouse plasma assessed as formation of 2,4-dimethylhydrazine at 5 uM by LC/MS/MS analysis; format: ADME, cell-free
Plasma [10] = test: Drug metabolism in mouse plasma assessed as formation of 3-methoxy benzaldehyde at 5 uM by LC/MS/MS analysis; format: ADME, cell-free
Plasma [11] = test: Drug metabolism in mouse plasma assessed as formation of 2,4-dimethylaniline at 5 uM by LC/MS/MS analysis; format: ADME, cell-free
[12] = Drug metabolism in mouse liver microsomes assessed as formation of 3-methoxy benzaldehyde at 5 uM by LC/MS/MS analysis; format: ADME, Microsome; how it was run: as §2
[13] = Drug metabolism in mouse liver microsomes assessed as formation of 2,4-dimethylaniline at 5 uM by LC/MS/MS analysis; format: ADME, Microsome; how it was run: as §2
[14] = Drug metabolism in mouse liver microsomes assessed as formation of 2,4-dimethylhydrazine at 5 uM by LC/MS/MS analysis; format: ADME, Microsome; how it was run: as §2
Liver microsomes [15] = test: Drug metabolism in human liver microsomes assessed as formation of 3-methoxy benzaldehyde at 5 uM by LC/MS/MS analysis; format: ADME, Microsome; how it was run: as §2
Liver microsomes [16] = test: Drug metabolism in human liver microsomes assessed as formation of 2,4-dimethylhydrazine at 5 uM by LC/MS/MS analysis; format: ADME, Microsome; how it was run: as §2
Liver microsomes [17] = test: Drug metabolism in human liver microsomes assessed as formation of 2,4-dimethylaniline at 5 uM by LC/MS/MS analysis; format: ADME, Microsome; how it was run: as §2
[18] = Drug metabolism in mouse liver microsomes assessed as metabolite M4 retention time at 5 uM by LC/MS/MS analysis; format: ADME, Microsome; how it was run: as §2
[19] = Drug metabolism in mouse liver microsomes assessed as metabolite M5 retention time at 5 uM by LC/MS/MS analysis; format: ADME, Microsome; how it was run: as §2
[20] = Drug metabolism in mouse liver microsomes assessed as (E)-2,2,2-trifluoro-N-(4-(hydroxymethyl)-2-methylphenyl)-N'-(3-methoxybenzylidene)acetohydrazide retention time at 5 uM by LC/MS/MS analysis; format: ADME, Microsome; how it was run: as §2
[21] = Drug metabolism in mouse liver microsomes assessed as (E)-N'-(3,4-dihydroxybenzylidene)-N-(2,4-dimethylphenyl)-2,2,2-trifluoroacetohydrazide retention time at 5 uM by LC/MS/MS analysis; format: ADME, Microsome; how it was run: as §2
[22] = Drug metabolism in mouse liver microsomes assessed as (E)-N-(2,4-dimethylphenyl)-2,2,2-trifluoro-N'-(3-hydroxybenzyli-dene)acetohydrazide retention time at 5 uM by LC/MS/MS analysis; format: ADME, Microsome; how it was run: as §2
Liver microsomes [23] = test: Drug metabolism in human liver microsomes assessed as retention time at 5 uM by LC/MS/MS analysis; format: ADME, Microsome; how it was run: as §2
[24] = Drug metabolism in mouse liver microsomes assessed as retention time at 5 uM by LC/MS/MS analysis; format: ADME, Microsome; how it was run: as §2
[25] = Half life in human liver microsomes at 5 uM by LC/MS/MS analysis in presence of NADPH; format: ADME, Microsome
How it was run: (§3)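 Test compound at 5 µM was incubated at 37 °C with 0.5 mg/mL liver microsomes (human or mouse) in 5 mM phosphate buffer, pH 7.3, with or without 1 mM NADPH. Heat-inactivated microsomes (98 °C, 10 min) served as controls. At 0.1, 2, 5, 10 and 20 min, reactions were stopped with three volumes of ethyl acetate and centrifuged. Parent disappearance in the supernatant was followed by LC/MS/MS.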

[26] = Half life in mouse liver microsomes at 5 uM by LC/MS/MS analysis in presence of NADPH; format: ADME, Microsome; how it was run: as §3
[27] = Half life in BALB/c mouse blood at 20 mg/kg, orally administered in corn oil by LC/MS/MS analysis; conditions: po
[28] = Half life in BALB/c mouse brain at 20 mg/kg, orally administered in corn oil by LC/MS/MS analysis; conditions: po

`Cc1ccc(N(/N=C/c2cccc(O)c2)C(=O)C(F)(F)F)c(C)c1` showed an EC50 [1] of 78 nM, an EC50 [2] of 12 nM and an EC50 (HT-22) of 185 nM.

With `COc1cccc(/C=N/N(C(=O)C(F)(F)F)c2ccc(CO)cc2C)c1` the EC50 [1] was 92 nM, the EC50 [2] was 320 nM and the EC50 (HT-22) was 180 nM.

Work on `Cc1ccc(N(/N=C/c2ccc(O)c(O)c2)C(=O)C(F)(F)F)c(C)c1` yielded an EC50 [1] of 34 nM, an EC50 [2] of 31 nM and an EC50 (HT-22) of 1000 nM.

With `COc1cccc(/C=N/N(C(=O)C(F)(F)F)c2ccc(C)cc2C)c1` [J147] the EC50 [1] was 11 nM, the EC50 [2] was 33 nM and the Retention_time (Blood [3]) was 8.04 min. It also gave a Retention_time (Blood [4]) of 5.54 min, a Retention_time (Blood [5]) of 5.35 min and a Retention_time (Blood [6]) of 9.27 min. For the same compound, the Drug metabolism (Liver microsomes [7]) was “Active”, the Drug metabolism (Liver microsomes [8]) was “Active” and the Drug metabolism (Plasma [9]) was “Not Active”. The Drug metabolism (Plasma [10]) was “Not Active”, the Drug metabolism (Plasma [11]) was “Not Active” and the Drug metabolism [12] was “Not Active”. The Drug metabolism [13] was “Not Active”, the Drug metabolism [14] was “Not Active” and the Drug metabolism (Liver microsomes [15]) was “Not Active”. The Drug metabolism (Liver microsomes [16]) was “Not Active”, the Drug metabolism (Liver microsomes [17]) was “Not Active” and the Retention_time [18] was 5.96 min. It also gave a Retention_time [19] of 6.82 min, a Retention_time [20] of 7.86 min and a Retention_time [21] of 7.6 min. It also gave a Retention_time [22] of 8.36 min, a Retention_time (Liver microsomes [23]) of 10.97 min and a Retention_time [24] of 9.49 min. For the same compound, the half-life at 5 µM [25] was 4.5 min, the half-life at 5 µM [26] was < 4 min and the half-life [27] was 2.5 h. For the same compound, the half-life [28] was 2.5 h and the EC50 (HT-22) was 20 nM.
